Drawing on ChEMBL document CHEMBL1139997, “Structural basis for the activity of the RSK-specific inhibitor, SL0101” (Bioorg Med Chem, 2007), this text covers IC50, Activity and inhibition for eight compounds.

Molecules are shown by their SMILES. The source made the active and inactive calls. The calls are words filed in the database; no cut-off is given here.

As usually defined, the IC50 is the concentration needed to halve the response being measured. High values mean lower potency, low ones higher potency. By inhibition is commonly meant the percentage by which the read-out fell short of the control.

The nature of data set [1]: Inhibition of RSK expressed in SF9 cells. More on the design: species or system Homo sapiens.
Data set [2] is described as follows: Antiproliferative activity against human MCF10A cells up to 200 uM after 48 hrs. Particulars: mcf-10a. It counts as cell-based. A digest of the protocol: (§1)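 MCF-7 or MCF-10A cells were seeded at 5000 per well in ATCC-recommended medium. After 24 h the medium was replaced with medium containing compound or vehicle. Viability was read 48 h later by luminescent cell-viability reagent. Results are fold proliferation as % of vehicle-treated cells, mean of n = 2 in quadruplicate ± SD. EC50 was obtained by best-fit curve analysis.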

The test system of data set [3] is MCF7. Put plainly: Antiproliferative activity against human MCF7 cells at >100 uM after 48 hrs. It counts as functional, cell-based. A digest of the protocol: as §1
Data set [4] deals with MCF7. Put plainly: Inhibition of RSK mediated mitogen-induced p140 phosphorylation in MCF7 cells pretreated at 75 uM. It counts as cell-based. The settings on record: Homo sapiens. In outline:
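MCF-7 cells were seeded at 3×10^5 per well and serum-starved 24 h. They were pre-incubated with inhibitor or vehicle (2 h per legend; methods state 4 h), then given 500 nM PMA or vehicle for 20 min. Cells were lysed in boiling SDS buffer without DTT, and lysates were normalized for total protein before immunoblotting for phospho-p140.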

For a further data set, the species on record is Homo sapiens. The experiment in a line: Inhibition of RSK activity at 75 uM.
The subject of data set [5] is MCF7. The experiment in a line: Antiproliferative activity against human MCF7 cells at 75 uM after 48 hrs. It counts as functional, cell-based. In outline: as §1
The nature of data set [6]: Growth inhibition of human MCF10A cells at 75 uM 48 hrs. It counts as cell-based, MCF-10A. A digest of the protocol:
as §1

Data set [7] can be described thus: Inhibition of RSK expressed in SF9 cells at 10 uM. Particulars: Homo sapiens.
In data set [8] the test system is MCF7. Put plainly: Antiproliferative activity against human MCF7 cells at 15 uM. It counts as functional. In outline:
as §1

Data set [9] is described as follows: Antiproliferative activity against human MCF10A cells at 15 uM. The format is cell-based. The settings on record: mcf-10a. A digest of the protocol:
as §1

Data set [10] has as its system MCF7. The experiment in a line: Antiproliferative activity against human MCF7 cells after 48 hrs. The format is functional, cell-based. In outline: as §1
The test system of data set [11] is MCF7. The experiment in a line: Antiproliferative activity against human MCF7 cells at 100 uM after 48 hrs. It counts as functional. In outline:
as §1

In data set [1], `CCO[C@@H]1[C@@H](OCC)[C@@H](O)[C@H](Oc2c(-c3ccc(O)cc3)oc3cc(O)cc(O)c3c2=O)O[C@H]1C` registered a 50% inhibitory concentration (IC50) of 0.129 µM. In other words, the sub-micromolar range.
As to `CC(=O)O[C@@H]1[C@@H](OC(C)=O)[C@@H](O)[C@H](Oc2c(-c3ccc(O)cc3)oc3cc(O)cc(O)c3c2=O)O[C@H]1C`, the Activity result in [2] is recorded as “Not Active”. Moreover, the outcome in the data set with MCF7 [3] was Active.
As to `CC(=O)O[C@@H]1[C@@H](OC(C)=O)[C@@H](O)[C@H](Oc2c(-c3ccc(O)cc3)oc3cccc(O)c3c2=O)O[C@H]1C`, the IC50 in data set [1] was found to be 1.56 µM. Moreover, the outcome in the data set with MCF7 [4], in the data set listed under Homo sapiens and in the data set with MCF7 [5] was Active. Also, the inhibition at 48 h, 75 µM in data set [6] stood at 25%.
In data set [7], `CC(=O)Oc1ccc(-c2oc3cc(OC(C)=O)cc(OC(C)=O)c3c(=O)c2O[C@@H]2O[C@@H](C)[C@H](OC(C)=O)[C@@H](OC(C)=O)[C@H]2OC(C)=O)cc1` displayed an inhibition of 50%. The results for the Activity (in the data set on MCF7 [8]; in data set [9]) were 50% and “Not Active”, respectively.
The compound `C[C@@H]1O[C@@H](Oc2c(-c3ccc(O)cc3)oc3cc(O)cc(O)c3c2=O)[C@H](O)[C@H](O)[C@H]1O` [AFZELIN] had an IC50 in data set [1] of 4.37 µM. Moreover, the outcome in the data set on MCF7 [10] was inactive.
`CC(=O)O[C@@H]1[C@@H](OC(C)=O)[C@@H](O)[C@H](Oc2c(-c3ccc(O)cc3)oc3cc(O)ccc3c2=O)O[C@H]1C` came in with an IC50 in data set [1] of 24.6 µM. In the data set with MCF7 [11], the Activity was determined as 50%.
For the compound `COc1ccc(-c2oc3cc(OC)cc(OC)c3c(=O)c2O[C@@H]2O[C@@H](C)[C@H](OC(C)=O)[C@@H](OC(C)=O)[C@H]2O)cc1`, the outcome in [1] (Homo sapiens) was inactive.
In data set [1], `CC(=O)O[C@@H]1[C@@H](OC(C)=O)[C@@H](O)[C@H](Oc2c(-c3ccccc3)oc3cccc(O)c3c2=O)O[C@H]1C` gave a 50% inhibitory concentration (IC50) of 13.2 µM. In the data set with MCF7 [4], the inhibition was 50%. Also, the outcome in the data set filed under Homo sapiens and in the data set with MCF7 [5] was Active. For the same compound, the inhibition at 48 h, 75 µM in data set [6] came out at 25%.
